Experimental data: ChEMBL document CHEMBL1134850, “Biphenyl derivatives as novel dual NK(1)/NK(2)-receptor antagonists” (Bioorg Med Chem Lett, 2002)

target: T1, Substance-K receptor (Homo sapiens, UniProt P21452); assay: Binding affinity by measuring the inhibition of 125 I-NKA binding to transfected CHO cells expressing human recombinant Tachykinin receptor 2; format: cell-based
T1 sequence (P21452 whole entry): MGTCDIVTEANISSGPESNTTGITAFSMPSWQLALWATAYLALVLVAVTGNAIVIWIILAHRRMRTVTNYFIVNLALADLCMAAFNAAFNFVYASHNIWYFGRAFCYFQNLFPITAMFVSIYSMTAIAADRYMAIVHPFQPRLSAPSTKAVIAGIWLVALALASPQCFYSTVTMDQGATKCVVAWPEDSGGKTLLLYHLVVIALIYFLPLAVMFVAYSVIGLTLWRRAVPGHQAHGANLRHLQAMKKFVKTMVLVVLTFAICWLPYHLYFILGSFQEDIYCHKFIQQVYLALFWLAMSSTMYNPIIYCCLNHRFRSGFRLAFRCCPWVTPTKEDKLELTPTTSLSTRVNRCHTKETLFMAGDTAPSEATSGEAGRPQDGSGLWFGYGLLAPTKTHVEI
In short: (§1)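 Whole hNK2-transfected CHO cells (3 × 10⁵ per well) incubated 20 min at room temperature in 20 mM HEPES pH 7.4 with 2 mM MnSO₄ and 6 mM MgCl₂, 0.05 nM ¹²⁵I-NKA and varying test concentrations. Nonspecific binding defined with 50 nM NKA. Free ligand removed by rapid filtration, four ice-cold Tricine washes, filter-bound radioactivity by scintillation counting; triplicate samples.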

IC50	Compound
560 nM	CN(C(=O)c1cc(C(F)(F)F)cc(C(F)(F)F)c1)c1cc(C(=O)NC2CCCCNC2=O)ccc1-c1ccccc1 (centres undefined)
28 nM	CN(C(=O)c1cc(C(F)(F)F)cc(C(F)(F)F)c1)c1cc(C(=O)N[C@@H]2CCCCNC2=O)ccc1-c1ccc(F)cc1
43 nM	CN(C(=O)c1cc(C(F)(F)F)cc(C(F)(F)F)c1)c1cc(C(=O)N[C@@H]2CCCCNC2=O)ccc1-c1ccc(Cl)c(Cl)c1
168 nM	CN(C(=O)c1cc(C(F)(F)F)cc(C(F)(F)F)c1)c1cc(C(=O)NC2CCCCC2)ccc1-c1ccc(F)cc1
181 nM	Cc1ccc(-c2ccc(C(=O)N[C@@H]3CCCCNC3=O)cc2N(C)C(=O)c2cc(C(F)(F)F)cc(C(F)(F)F)c2)cc1
70 nM	CN(C(=O)c1cc(C(F)(F)F)cc(C(F)(F)F)c1)c1cc(C(=O)N[C@@H]2CCCCNC2=O)ccc1-c1ccc(Cl)cc1
> 1000 nM	CN(C(=O)c1ccccc1)c1cc(C(=O)NC2CCCCC2)ccc1-c1ccc(F)cc1

target: T1, Substance-K receptor; assay: Binding affinity was determined by measuring the inhibition of 125 I-NKA binding to transfected CHO cells expressing human recombinant Tachykinin receptor 2; format: cell-based; in short: as §1

IC50	Compound
500 nM	CN(C)C(=O)c1ccc(-c2ccc(Cl)cc2)c(N(C)C(=O)c2cc(C(F)(F)F)cc(C(F)(F)F)c2)c1
51 nM	CN(C(=O)c1cc(C(F)(F)F)cc(C(F)(F)F)c1)c1cc(C(=O)NC2CCCCC2)ccc1-c1ccc(Cl)cc1
108 nM	CN(C)CCCNC(=O)c1ccc(-c2ccc(Cl)cc2)c(N(C)C(=O)c2cc(C(F)(F)F)cc(C(F)(F)F)c2)c1
> 1000 nM	COc1cc(C(=O)Nc2cc(C(=O)NC3CCCCNC3=O)ccc2-c2ccc(Cl)cc2)cc(OC)c1OC (centres undefined)
162 nM	COc1cc(C(=O)N(C)c2cc(C(=O)N[C@@H]3CCCCNC3=O)ccc2-c2ccc(Cl)cc2)cc(OC)c1OC
> 1000 nM	CN(O)C(=O)c1ccc(-c2ccc(Cl)cc2)c(N(C)C(=O)c2cc(C(F)(F)F)cc(C(F)(F)F)c2)c1

Compound	IC50
COc1cc(C(=O)Nc2cc(C(=O)NC3CCCCC3)ccc2-c2ccc(Cl)cc2)cc(OC)c1OC	30 nM
